One experiment deals with CHO-K1. Description: Selectivity ratio of Kd for human beta1 adrenoceptor expressed in CHOK1 cells by radioligand displacement assay to Kd for human beta2 adrenoceptor expressed in CHOK1 cells by radioligand displacement assay. It counts as cell-based. The essentials: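 Whole-cell 3H-CGP 12177 binding (0.73 nM) in confluent CHO-K1 cells expressing human β1 or β2, 2 h at 37 °C. Cells were washed with cold PBS and counted by scintillation. Nonspecific binding was defined with 10 μM propranolol. IC50 came from a one-site fit, converted to KD; […] KD ratio. Triplicate points.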

Experiment [1] deals with T1, Beta-3 adrenergic receptor (Homo sapiens, UniProt P13945). Put plainly: Agonist activity at human beta3 adrenoceptor expressed in CHOK1 cells assessed as induction of [3H]cAMP accumulation after 5 hrs relative to isoprenaline. The following applies: CHO-K1. The format is functional, cell-based.
Target sequence in this assay (P13945 whole entry, looked up): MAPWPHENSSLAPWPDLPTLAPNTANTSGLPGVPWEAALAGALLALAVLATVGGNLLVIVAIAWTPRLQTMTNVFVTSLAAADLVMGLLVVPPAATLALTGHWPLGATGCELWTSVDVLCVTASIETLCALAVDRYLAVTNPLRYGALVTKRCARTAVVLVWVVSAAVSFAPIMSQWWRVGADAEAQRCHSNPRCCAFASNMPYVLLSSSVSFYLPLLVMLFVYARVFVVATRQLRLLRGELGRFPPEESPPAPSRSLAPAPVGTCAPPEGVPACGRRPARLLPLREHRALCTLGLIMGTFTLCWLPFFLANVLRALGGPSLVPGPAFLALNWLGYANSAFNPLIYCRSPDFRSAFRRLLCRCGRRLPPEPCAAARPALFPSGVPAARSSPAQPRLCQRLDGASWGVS
The target of experiment [2] is T1, Beta-3 adrenergic receptor. Put plainly: Agonist activity at human beta3 adrenoceptor expressed in CHOK1 cells assessed as induction of [3H]cAMP accumulation at 100 uM after 5 hrs relative to isoprenaline. The format is functional, cell-based. The following applies: CHO-K1. The essentials:
(§1)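 CHO-K1 cells stably expressing human β3 (790 fmol/mg protein) were grown to confluence and prelabelled 2 h with 2 μCi/mL 3H-adenine. Cells then had 15 min in 1 mM IBMX, followed by ligand for 5 h. The reaction was stopped with HCl, and 3H-cAMP was isolated on Dowex/alumina columns. Responses are % of 10 μM isoprenaline. Mean ± SEM of separate experiments.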
Target sequence in this assay (P13945 whole entry, looked up): as above

Experiment [3] concerns the target T1, Beta-3 adrenergic receptor. Put plainly: Agonist activity at human beta3 adrenoceptor expressed in CHOK1 cells assessed as induction of [3H]cAMP accumulation at 10 uM after 5 hrs relative to isoprenaline. It counts as functional, cell-based. Conditions: CHO-K1. The procedure, abridged:
as §1
Target sequence in this assay (P13945 whole entry, looked up): as above

Experiment [4] concerns the target T1, Beta-3 adrenergic receptor. Put plainly: Antagonist activity at human beta3 adrenoceptor expressed in CHOK1 cells assessed as inhibition of cimaterol-induced [3H]cAMP accumulation incubated for 15 mins prior to cimaterol induction measured after 5 hrs. The format is functional, cell-based, CHO-K1. The essentials:
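3H-cAMP accumulation in CHO-K1 cells stably expressing human β1, β2 or β3 adrenoceptors, prelabelled with 3H-adenine. Log KD was taken from the dose ratio shift, or by the Stephenson partial-agonist method when partial agonism was seen. Triplicates, on the same cell passage.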
Target sequence in this assay (P13945 whole entry): as the sequence (P13945 whole entry, looked up) above
(cAMP levels reflect the balance of adenylyl cyclase and phosphodiesterase activity.)

Experiment [5] deals with T2, Beta-2 adrenergic receptor (Homo sapiens, UniProt P07550). Description: Antagonist activity at human beta2 adrenoceptor expressed in CHOK1 cells assessed as inhibition of cimaterol-induced [3H]cAMP accumulation incubated for 15 mins prior to cimaterol induction measured after 5 hrs. The format is functional, cell-based, CHO-K1.
Target sequence in this assay (P07550 whole entry): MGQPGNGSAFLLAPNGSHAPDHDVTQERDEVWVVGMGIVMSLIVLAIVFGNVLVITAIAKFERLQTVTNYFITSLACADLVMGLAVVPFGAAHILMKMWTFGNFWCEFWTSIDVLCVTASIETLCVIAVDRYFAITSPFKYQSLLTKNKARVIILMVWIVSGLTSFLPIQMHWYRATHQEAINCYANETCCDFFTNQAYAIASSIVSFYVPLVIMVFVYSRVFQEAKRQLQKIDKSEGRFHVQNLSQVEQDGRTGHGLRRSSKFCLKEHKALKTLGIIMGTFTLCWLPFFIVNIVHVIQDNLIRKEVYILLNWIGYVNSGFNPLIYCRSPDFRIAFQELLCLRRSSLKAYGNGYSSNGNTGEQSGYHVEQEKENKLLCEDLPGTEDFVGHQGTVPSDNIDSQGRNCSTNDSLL
Experiment [6] addresses T3, Beta-1 adrenergic receptor (Homo sapiens, UniProt P08588). Description: Partial agonist activity at human beta1 adrenoceptor expressed in CHOK1 cells assessed as induction of [3H]cAMP accumulation after 5 hrs. The format is functional, cell-based, CHO-K1.
The target of experiment [7] is T3, Beta-1 adrenergic receptor. Description: Antagonist activity at human beta1 adrenoceptor expressed in CHOK1 cells assessed as inhibition of cimaterol-induced [3H]cAMP accumulation incubated for 15 mins prior to cimaterol induction measured after 5 hrs. The format is functional, cell-based, CHO-K1.
Experiment [8] deals with T3, Beta-1 adrenergic receptor. Description: Displacement of [3H]-CGP12177 from human beta1 adrenoceptor expressed in CHOK1 cells after 2 hrs by scintillation counting analysis. It counts as cell-based, CHO-K1. Background: In a radioligand displacement assay an active substance lowers the binding of a labelled ligand.
For experiment [9], the target named is T2, Beta-2 adrenergic receptor. Put plainly: Displacement of [3H]-CGP12177 from human beta2 adrenoceptor expressed in CHOK1 cells after 2 hrs by scintillation counting analysis. It counts as cell-based, CHO-K1. Conditions: for inhibition: CHO-K1.
In experiment [10] the test system is Rattus norvegicus. Put plainly: Partial agonist activity at beta1 adrenoceptor in conscious free moving Sprague-Dawley rat model assessed as increase in heart rate at 2 mg/kg, iv bolus followed by 1 mg/kg/hr, iv infusion for 90 mins measured for 0.5 hrs to 25 hrs relative to 120 ng/kg of isoprenaline. It counts as functional. The essentials:
(§2)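 Conscious, unrestrained adult male Sprague–Dawley rats (300–350 g) with an implanted Doppler probe, an aortic catheter for blood pressure and heart rate, and a jugular catheter for dosing; studied 24 h after catheterisation. Atropine methyl nitrate 1 mg/kg/h was infused throughout. Isoprenaline 3 min infusions (12, 40, 120 ng/kg/min) were given before and from 30 min after saline or HCl salt iv bolus plus infusion. Response = third-minute value minus pre-infusion steady state; hindquarters conductance derived from BP and Doppler shift; n = 4.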

Experiment [11] has as its system Rattus norvegicus. Description: Partial agonist activity at beta1 adrenoceptor in conscious free moving Sprague-Dawley rat model assessed as inhibition of heart rate responses at 2 mg/kg, iv administered as bolus followed by 1 mg/kg/hr, iv administered as 90 mins infusion measured for 0.5 hrs to 25 hrs relative to 40 to 120 ng/kg of isoprenaline. It counts as functional, organism-based. The procedure, abridged:
as §2

Experiment [12] relates to Rattus norvegicus. Description: Agonist activity at beta2 adrenoceptor in conscious free moving Sprague-Dawley rat model assessed as effect on hindquarters response at 2 mg/kg, iv administered as bolus dose followed by 1 mg/kg/hr, iv administered as 90 mins infusion measured for 0.5 hrs to 25 hrs. The format is functional, organism-based. The essentials:
as §2

Calls of active or inactive are those of the source. No cut-off for these calls is given here.

T3 sequence (P08588 whole entry): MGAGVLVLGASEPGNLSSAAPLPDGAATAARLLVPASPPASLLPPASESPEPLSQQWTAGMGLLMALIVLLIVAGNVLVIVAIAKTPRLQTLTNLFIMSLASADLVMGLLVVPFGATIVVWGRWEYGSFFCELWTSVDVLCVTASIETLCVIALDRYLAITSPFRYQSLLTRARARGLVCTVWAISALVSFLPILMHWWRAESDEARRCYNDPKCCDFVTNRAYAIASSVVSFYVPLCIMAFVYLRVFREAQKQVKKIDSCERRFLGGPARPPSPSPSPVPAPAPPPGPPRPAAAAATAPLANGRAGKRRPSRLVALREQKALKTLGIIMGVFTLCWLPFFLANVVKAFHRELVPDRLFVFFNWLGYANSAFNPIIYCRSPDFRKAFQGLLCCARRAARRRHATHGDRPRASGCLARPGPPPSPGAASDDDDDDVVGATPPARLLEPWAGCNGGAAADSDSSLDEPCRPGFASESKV

For `O=C(NCCNCC(O)COc1ccc(OCCOC2CCCC2)cc1)Nc1ccc(Cl)cc1` (centres undefined), the Selectivity ratio with CHO-K1 stood at 110.
As to `CC(C)NCC(O)c1ccc(N)c(C#N)c1` (centres undefined), the Activity in experiment [1] was 89.6%.
As for `O=C(NCCNCC(O)COc1ccc(OCCOC2CCCC2)cc1)Nc1ccc(Br)cc1` (centres undefined), the Selectivity ratio in the experiment on CHO-K1 is 81.
Turning to `O=C(NCCNCC(O)COc1ccc(O)cc1)N1CCOCC1` (centres undefined), in experiment [2], the Activity was found to be 38.3%.
As for `O=C(NCCNCC(O)COc1ccc(OCCOC2CCCC2)cc1)Nc1ccccc1F` (centres undefined), the Selectivity ratio in the experiment on CHO-K1 was 76.
With `N#Cc1ccccc1OCC(O)CNCCNC(=O)Nc1ccccc1` (centres undefined), the Activity in experiment [3] came out at 11.7%.
In the case of `O=C(NCCNCC(O)COc1ccc(OCCOC2CCCC2)cc1)Nc1ccc(F)cc1` (centres undefined), the Selectivity ratio in the experiment with CHO-K1 was 60.
Still for that read-out and setting: as for `O=C(NCCNCC(O)COc1ccc(OCCOC2CCCC2)cc1)Nc1ccccc1Br` (centres undefined), the figure is 10.
As a reminder, the EC50 is the concentration giving half of the maximal effect. Turning to `O=C(NCCNCC(O)COc1ccc(OCCOCC2CC2)cc1)Nc1ccc(O)cc1` (centres undefined) [listing 1 of 2 here], the Kd was over 10 µM in [4] (read-out: Kd), 7080 nM in [5] (read-out: pKd (converted)), 17.8 nM in experiment [7] and 32.4 nM in experiment [8]. For the same molecule, in experiment [6], the EC50 is 9.77 nM.
On to `O=C(NCCNCC(O)COc1ccc(OCCOC2CCCC2)cc1)Nc1ccc(O)cc1` (centres undefined), for which the Kd in experiment [4] (read-out: Kd) is over 10 µM; in experiment [5] (read-out: pKd (converted)), 1450 nM; in experiment [7], 2.82 nM; in experiment [8], 7.41 nM. In experiment [6], the EC50 was 3.63 nM. Moreover, the Activity in [3] is 4%. The Selectivity ratio with CHO-K1 worked out at 478.
Regarding `Cc1ccccc1NC(=O)NCCNCC(O)COc1ccc(OCCOC2CCCC2)cc1` (centres undefined), in the experiment with CHO-K1, the Selectivity ratio amounted to 11.
Same read-out and setting: as for `O=C(NCCNCC(O)COc1ccc(OCCOC2CCCC2)cc1)Nc1cccc(F)c1` (centres undefined), the figure is 43.
As to `O=C(NCCNCC(O)COc1ccc(OCCOCCc2ccc(F)cc2)cc1)Nc1ccc(O)cc1` (centres undefined), the Kd in experiment [4] (read-out: pKd (converted)) was 2.63 µM; in [5] (read-out: pKd (converted)), 891 nM; in experiment [7], 1 nM; in experiment [9] it was 1230 nM. Besides, the EC50 in experiment [6] was 2.29 nM. The Activity in experiment [3] came out at 7.9%. For the same molecule, in the experiment with CHO-K1, the Selectivity ratio turned out to be 389.
For `Cl.O=C(NCCNCC(O)COc1ccc(OCCOCC2CC2)cc1)Nc1ccc(O)cc1` (centres undefined), in the experiment with Rattus norvegicus [10], the Activity turned out to be 44%.
For the molecule `O=C(NCCNCC(O)COc1ccc(OCCOCC2CC2)cc1)Nc1ccc(O)cc1` (centres undefined) [listing 2 of 2 here], in the experiment with Rattus norvegicus [11], the inhibition result was “Active”. The result in the experiment on Rattus norvegicus [12] was inactive. Moreover, the Activity in experiment [3] is 12.5%. For the same molecule, the inhibition entry in [9] was “inactive”.
Take `O=C(NCCNCC(O)COc1ccc(OCCOC2CCCC2)cc1)Nc1cccc(C(F)(F)F)c1` (centres undefined): in the experiment with CHO-K1, the Selectivity ratio came out at 81.
Still for that read-out and setting: as for `Cc1cccc(NC(=O)NCCNCC(O)COc2ccc(OCCOC3CCCC3)cc2)c1` (centres undefined), the figure is 96.
With `CCOCCOc1ccc(OCC(O)CNCCNC(=O)Nc2ccc(O)cc2)cc1` (centres undefined), the Kd in experiment [4] (read-out: Kd) is over 10 µM; in experiment [5] (read-out: Kd) it was over 10000 nM; in experiment [7] it was 26.9 nM; in [8] it was 91.2 nM. The half-maximal effective concentration (EC50) in experiment [6] is 22.9 nM. For the same molecule, the Activity in [3] came out at 1.3%. In addition, in experiment [9], the inhibition result is “inactive”.
`COc1cccc(NC(=O)NCCNCC(O)COc2ccc(OCCOC3CCCC3)cc2)c1` (centres undefined): the Selectivity ratio in the experiment on CHO-K1 was found to be 51.
`O=C(NCCNCC(O)COc1ccc(OCCOC2CCCC2)cc1)Nc1cccc(Cl)c1` (centres undefined): the Kd was 6.03 µM in experiment [4] (read-out: pKd (converted)); 794 nM in experiment [5] (read-out: pKd (converted)); 1.48 nM in experiment [7]; 2040 nM in experiment [9]; 6.17 nM in experiment [8]. Further, the half-maximal effective concentration (EC50) in [6] is 3.02 nM. The Activity in [3] came to 2%. Further, the Selectivity ratio with CHO-K1 worked out at 331.
`N#Cc1cc(OCCOCC2CC2)ccc1OCC(O)CNCCNC(=O)Nc1ccc(O)cc1` (centres undefined) [LK-204545]: the Kd is over 10 µM in experiment [4] (read-out: Kd), 2880 nM in experiment [5] (read-out: pKd (converted)) and 5130 nM in experiment [9]. Further, in experiment [3], the Activity was determined as 8.6%.
On to `O=C(NCCNCC(O)COc1ccc(OCCOC2CCCC2)cc1)Nc1ccccc1C(F)(F)F` (centres undefined), for which the Selectivity ratio with CHO-K1 stood at 13.
As for `O=C(NCCNCC(O)COc1ccc(OCCOC2CCCC2)cc1)Nc1ccccc1` (centres undefined), the Kd is over 10 µM in experiment [4] (read-out: Kd); 1200 nM in experiment [5] (read-out: pKd (converted)); 3.47 nM in [7]; 2630 nM in experiment [9]; 12.3 nM in [8]. In addition, the EC50 in [6] was 4.47 nM. The Activity in experiment [3] was 4%. The Selectivity ratio in the experiment with CHO-K1 was found to be 213.
On to `O=C(NCCNCC(O)COc1ccc(OCCOC2CCCC2)cc1)Nc1cccc(O)c1` (centres undefined), for which, in the experiment on CHO-K1, the Selectivity ratio is 110.
Consider `COc1ccccc1NC(=O)NCCNCC(O)COc1ccc(OCCOC2CCCC2)cc1` (centres undefined), for which the Selectivity ratio with CHO-K1 is 12.
Take `COc1ccc(NC(=O)NCCNCC(O)COc2ccc(OCCOC3CCCC3)cc2)cc1` (centres undefined): in the experiment with CHO-K1, the Selectivity ratio was 87.
Regarding `O=C(NCCNCC(O)COc1ccc(OCCOC2CCCC2)cc1)Nc1ccc(C(F)(F)F)cc1` (centres undefined), the Selectivity ratio with CHO-K1 is 87.

The values are drawn from ChEMBL document CHEMBL2346523, “Synthesis and in vitro and in vivo characterization of highly β1-selective β-adrenoceptor partial agonists” (J Med Chem, 2013).
